The values below come from ChEMBL document CHEMBL3596120, “Discovery of natural alkaloid bouchardatine as a novel inhibitor of adipogenesis/lipogenesis in 3T3-L1 adipocytes” (Bioorg Med Chem, 2015).

Test [1] relates to 3T3-L1. Nature of the test: Effect on in AMPKalpha protein expression in mouse 3T3L1 cells at 25 uM after 0.5 to 4 hrs by Western blot method. It is filed as functional, cell-based. (In western blotting, separated proteins are transferred to a membrane and probed.)
Test [2] deals with 3T3-L1. Briefly: Inhibition of adipogenesis in mouse 3T3L1 cells assessed as reduction in triglyceride content at 0.2 mM by colorimetric assay. It is filed as functional, cell-based.
Test [3] concerns 3T3-L1. Briefly: Increase in AMPKalpha Thr172 phosphorylation in mouse 3T3L1 cells at 0.2 mM after 9 days by Western blot method. It is filed as cell-based. In outline: (§1)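 Mouse 3T3-L1 cells taken through the differentiation protocol, with compound or DMSO vehicle given from day 0 and renewed at day 3. Cells lysed on ice for 0.5 h in RIPA with PMSF, Na3VO4, NaF and protease inhibitors, then centrifuged at 12,000g. Lysates run on 12% SDS-PAGE and transferred to PVDF. Blots probed overnight at 4 °C and detected with HRP secondary. Bands quantified by optical density against GAPDH. Three independent experiments.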

In test [4] the test system is 3T3-L1. Nature of the test: Activation of AMPK in mouse 3T3L1 cells assessed as increase in ACC Ser79 phosphorylation at 0.2 mM after 9 days by Western blot method. It is filed as cell-based. In outline: as §1
Test [5] in a line: Reduction in SCD1 protein expression in mouse 3T3L1 cells at 0.2 mM after 3 days by Western blot method. It is filed as functional, cell-based. Particulars: 3T3-L1. In outline: (§2)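 3T3-L1 preadipocytes grown in DMEM with 10% FBS at 37 °C under 5% CO2. Differentiation starts 2 days post-confluence (day 0) with IBMX, 100 ng/mL dexamethasone and insulin for 3 d, then insulin in 10% FBS/DMEM for 3 d, then basic medium for 3 d. Compound is added on day 0 and renewed at day 3. Vehicle control receives the same volume of DMSO.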

A short description of test [6]: Reduction in SREBP-1c protein expression in mouse 3T3L1 cells at 0.2 mM after 3 days by Western blot method. It is filed as functional, cell-based. As to conditions: 3T3-L1. The essentials:
as §2

Test [7] in a line: Reduction in PPARgamma protein expression in mouse 3T3L1 cells at 0.2 mM after 3 days by Western blot method. Particulars: 3T3-L1. It is filed as functional, cell-based. The essentials:
as §2

Test [8] in a line: Reduction in C/EBPalpha protein expression in mouse 3T3L1 cells at 0.2 mM after 3 days by Western blot method. Particulars: 3T3-L1. It is filed as functional, cell-based. The essentials: as §1
The nature of test [9]: Reduction in FAS protein expression in mouse 3T3L1 cells at 0.2 mM after 3 days by Western blot method. It is filed as functional, cell-based. As to conditions: 3T3-L1. The essentials:
as §2

Active and inactive are the calls of the source. The calls are words filed in the database; no cut-off is given here.

Regarding `NC(=O)c1ncn([C@@H]2O[C@H](CO)[C@@H](O)[C@H]2O)c1N`, the outcome in the test with 3T3-L1 [1] was inactive. For the same molecule, the outcome (in the test on 3T3-L1 [2]; in the test with 3T3-L1 [3]; in the test with 3T3-L1 [4]; in test [5]; in test [6]; in test [7]) was Active. For the same molecule, the outcome in [8] and in test [9] was Active.
